Most compounds without a hit are left out; they make up all but 2% or so of the library.
PG9 Ab binder – binds the HIV-1 gp120 antibody PG9 | 360,000 tested, 0.43% active | inhibition, % at 6.7 µM | AID 624416 | TR-FRET gp120-PG9 antibody binding; in the data active means inhibition above about 8.5%
Rev-erbA mod – modulates human Rev-erb alpha binding to DNA; Rev-erbα–FITC-DNA binding, fluorescence polarization, 90 min; AID 1259318; activity, % at 10 µM; 370,000 tested, 0.79% active;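 active means activity above about 14%, limit read from the data; passing the limit was not always enough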;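 further: 0% = DMSO wells with 35 nM protein and 100% = DMSO wells with 750 nM protein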
NR2E3 ag-1 – activates human photoreceptor nuclear receptor NR2E3. Q9Y5X4. GST-NR2E3/biotin-RetCOR TR-FRET, 1536-well. inhibition of corepressor binding, % at 4.78 µM. 320,000 tested, 0.12% active. AID 2300;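 active means percent inhibition above the cutoff of mean plus 3 SD of all tested compounds, set per screening campaign, cut at about 20% in these data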;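 further: 0% = DMSO wells and 100% = biotin wells as full block of FRET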
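Assay system: NR2E3–RetCOR corepressor complex. Quantity: 1.35 nM GST-NR2E3. Buffer or medium: pH 7.5 Tris-based buffer. Reagent: biotinylated RetCOR corepressor at 7 nM final. Schedule: 5 h at 4 °C. Detection: TR-FRET, emission read at 617 and 671 nm. Replicates: one well per compound, singlicate testing.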
Neddylation inh – inhibitors of human cullin neddylation. 360,000 tested, 0.58% active. AID 651699. calls only at 25 µM. TR-FRET cullin neddylation, biochemical. P61081+Q13564; in the data active means inhibition above about 36%
Target sequence (P61081 whole entry, looked up): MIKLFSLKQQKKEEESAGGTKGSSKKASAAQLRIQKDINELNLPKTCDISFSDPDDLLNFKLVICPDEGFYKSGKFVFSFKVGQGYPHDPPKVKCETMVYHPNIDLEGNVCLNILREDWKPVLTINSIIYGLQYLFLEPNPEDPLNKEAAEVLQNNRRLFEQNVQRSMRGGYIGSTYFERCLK
Target sequence (Q13564 whole entry, looked up): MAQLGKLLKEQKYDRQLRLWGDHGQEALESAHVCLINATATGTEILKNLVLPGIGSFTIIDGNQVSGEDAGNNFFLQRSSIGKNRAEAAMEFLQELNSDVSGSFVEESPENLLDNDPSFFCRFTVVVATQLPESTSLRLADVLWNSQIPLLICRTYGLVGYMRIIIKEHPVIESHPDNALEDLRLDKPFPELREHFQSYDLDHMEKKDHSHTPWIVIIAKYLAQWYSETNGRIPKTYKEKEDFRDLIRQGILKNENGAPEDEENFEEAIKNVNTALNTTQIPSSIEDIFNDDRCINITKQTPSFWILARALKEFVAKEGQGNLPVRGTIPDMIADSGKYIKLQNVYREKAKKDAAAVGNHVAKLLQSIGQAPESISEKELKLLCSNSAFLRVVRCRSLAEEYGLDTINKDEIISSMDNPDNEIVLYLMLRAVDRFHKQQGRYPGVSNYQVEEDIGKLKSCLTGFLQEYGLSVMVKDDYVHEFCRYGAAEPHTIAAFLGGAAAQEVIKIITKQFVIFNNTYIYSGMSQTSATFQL
NR2E3 ag-2 – human photoreceptor-specific nuclear receptor agonism; Q9Y5X4; CHO-S Gal4-NCOR/VP16-NR2E3 two-hybrid, luciferase; inhibition of corepressor binding, % at 3.98 µM; 360,000 tested, 0.35% active; AID 602229;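 active means inhibition above the mean of all tested compounds plus 3 SD, cut at about 70% in these data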;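 further: 0% = DMSO with NR2E3 transfected cells and 100% = cells lacking NR2E3 construct; higher means lower luciferase signal from less NR2E3 corepressor binding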
NR2E3 ag confirm – NR2E3 agonism confirmed in two-hybrid assay | shares compounds with NR2E3 ag-2 | CHO-S mammalian two-hybrid NR2E3-NCOR, luciferase luminescence | inhibition, % at 3.98 µM | 2,300 tested, 51% active | AID 624378;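 active means average inhibition above a cutoff equal to the mean inhibition of all tested compounds plus one SD, cut at about 70% in these data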;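 further: 0% = DMSO in NR2E3 cells and 100% = DMSO in cells lacking NR2E3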
VP16 counter – GAL4-VP16 reporter inhibition in NR2E3 agonist counterscreen. shares compounds with NR2E3 ag-2. inhibition, % at 3.98 µM. CHO-S GAL4-VP16 luciferase reporter, luminescence. 2,300 tested, 29% active;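 active means mean inhibition above a cutoff equal to the average over all tested compounds plus one standard deviation, cut at about 70% in these data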;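 further: luciferase from a UAS reporter driven by GAL4-VP16 transactivation; 0% = DMSO with VP16-transfected cells and 100% = DMSO with cells lacking VP16; higher means less reporter light so more repression of VP16 activity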
* marks the source's active call; other numbers are inactive results; i = inactive; / = no result shown; + = active, no number.

SMILES	PG9 Ab binder	Rev-erbA mod	NR2E3 ag-1	Neddylation inh	NR2E3 ag-2	NR2E3 ag confirm	VP16 counter
O=S1(=O)c2ccc(Br)cc2OC[C@@H](Cc2ccccc2)N1Cc1cn(Cc2ccc(C(F)(F)F)cc2)nn1	/	-9.2	/	/	/	/	/
OC(c1cc(-c2ccc(C(F)(F)F)cc2)nc(C(F)(F)F)c1)C1CCCCN1 (centres undefined)	-0.5	1.2	-1.0	i	92.0*	59.0	47.9
Cc1ccc(C(C)C)c(OCc2ccc(C(=O)N/N=C/c3ccc(C(=O)O)cc3)cc2)c1	-0.4	1.4	5.5	i	-46.1	/	/
O=C(O)CCC(=O)Nc1nnc(C(F)(F)F)s1	0.6	-1.8	-2.0	i	3.8	/	/
CCCc1cc(=O)n2[nH]cc(-c3ccc(Cl)cc3)c2n1	-2.4	-2.3	/	/	93.3*	98.2*	70.9*
COc1ccc(-c2cc(C(=O)N3CCCCC3)c3ccccc3n2)cc1OC	-0.6	5.7	3.1	+	-20.6	/	/
Nc1[nH]c(C(=O)c2ccc(Br)cc2)c(-c2ccc(Cl)cc2[N+](=O)[O-])c1C(=O)NCCc1c[nH]c2ccccc12	0.6	2.2	/	/	/	/	/
Cc1cc(NC(=O)c2ccc(Cn3nc(C)c(Br)c3C)o2)no1	1.9	-1.2	7.6	i	-0.4	/	/
OC(c1ccc(Cl)c(F)c1)c1ncc(-c2ccc(Cl)cc2)[nH]1 (centres undefined)	0.4	-3.5	/	i	68.4	86.0*	66.1
Cc1ccc(-n2c(C)nc3c(cnn3-c3ccc(F)cc3)c2=O)cc1C	0.3	1.1	-0.3	i	54.5	88.1*	60.0
CCOC(=O)c1cc(OC(=O)Cc2ccc(OC)c(S(=O)(=O)N3CCOCC3)c2)cc(C(=O)OCC)c1	-1.3	1.6	/	i	-23.6	/	/
O=c1c2ccccc2sc2ccc(C#CC3(O)CCCCC3)cc12	-1.6	3.0	7.8	i	98.5*	85.5*	73.4*
CC1=C(C(=O)NC2CCCc3c2cnn3-c2cccc(C)c2C)OCCO1 (centres undefined)	0.9	3.5	0.8	i	80.2*	73.0*	66.7
COc1ccccc1NC(=O)C1CC(C)OC1=O (centres undefined)	-1.6	8.0	3.5	i	-32.8	/	/
COCc1nnc(NC(=O)c2ccc(S(=O)(=O)N(CC(C)C)CC(C)C)cc2)o1	-2.2	12.4	-0.9	i	77.3*	89.3*	28.1
O=C(CSc1nnc(CNc2ccc(F)cc2)n1CC1CCCO1)Nc1ccccc1 (centres undefined)	0.4	-2.1	3.0	i	3.9	/	/
Cn1nc(CC(=O)Nc2ccc3c(c2)OCCO3)c2ccccc2c1=O	-0.5	4.8	0.6	i	97.8*	91.5*	72.7*
Cc1ccc(N=Nc2c(C)[nH]n(C(N)=S)c2=O)cc1C	-3.4	0.6	-1.7	i	15.4	/	/
COc1ccc2c(=O)c3c(=O)n(CCc4ccccc4)c(C)nc3oc2c1	-1.3	-0.2	/	i	-17.3	/	/
Cc1nn(Cc2ccc(C(=O)NC(C)(C)C)o2)c(C)c1Br	-0.8	0.7	-2.3	i	57.2	61.2	63.4
N=C1SCC(=O)N1c1ncc(Cc2ccccc2Cl)s1	-2.2	-2.0	/	i	100.4*	89.9*	25.6
CCOCCOC(=O)c1[nH]c2c(c1C)C(=O)CC(c1cc(OC)c(OC)c(OC)c1)C2 (centres undefined)	-0.8	0.3	-6.4	i	63.9	18.7	27.9
COc1cc(Cl)ccc1OC1(C)CCN(Cc2ccc(-c3ccccn3)cc2)C1 (centres undefined)	-0.1	0.6	/	i	16.0	/	/
O=C(CCc1ccccc1)N[C@H]1[C@H](O)CCC[C@@]12C(=O)N(Cc1ccccc1)c1ccc(-c3ccccc3)cc12	/	6.4	/	/	/	/	/
CNC(=O)OCc1nc(SSC(C)(C)C)n(C)c1COC(=O)NC	0.5	4.4	/	i	55.4	27.8	12.2
SMILES	PG9 Ab binder	Rev-erbA mod	NR2E3 ag-1	Neddylation inh	NR2E3 ag-2	NR2E3 ag confirm	VP16 counter
Cc1cc(Cl)ccc1C(O)c1ncc(-c2ccc(F)cc2)[nH]1 (centres undefined)	/	/	/	i	59.2	5.8	31.6
COCCCN1C(=O)C(CC(=O)NCCCN(C)C)CC(C(=O)N2CCOCC2)=C1C (centres undefined)	-0.9	3.2	/	i	6.7	/	/
Cc1cccc(NC(=O)CSc2nc3ccccc3c(=O)n2C)c1C	1.6	4.1	/	i	81.3*	90.6*	80.5*
COc1ccc(S(=O)(=O)Nc2ccc3c(c2)n(C)c(=O)n3C)cc1F	-0.2	6.8	-0.8	i	73.6*	10.6	19.1
Cc1ccc(CSC(Nc2ccc(F)cc2)=C(C#N)C#N)cc1	1.2	7.4	0.3	i	98.8*	98.7*	89.8*
CCCc1cc(=O)n2nc(N3CCC(C(=O)N4CCN(c5ccc(OC)cc5)CC4)CC3)sc2n1	-1.1	3.9	0.3	i	68.9	74.7*	55.1
COCCOC1CCN(C(=O)c2cc(COc3ccc(-n4cncn4)cc3)on2)CC1	0.9	-5.0	3.8	i	14.3	/	/
C[C@@H]1O[C@@H](OC[C@H]2OC(Oc3c(-c4ccc(OCCO)c(OCCO)c4)oc4cc(OCCO)cc(O)c4c3=O)[C@H](O)[C@@H](O)[C@@H]2O)[C@H](O)[C@H](O)[C@H]1O (some centres undefined)	/	14.6	/	/	/	/	/
COc1ccc(-c2cc(C(=O)Nc3cc(C)on3)no2)cc1	1.8	-0.1	1.9	i	/	/	/
Cc1sc(NC(=O)c2ccco2)c(CN2CCN(c3ccc(F)cc3)CC2)c1C	0.0	2.9	-0.4	i	-14.8	/	/
CCC(=O)c1cn(CC(=O)Nc2ccccc2)c2ccccc12	-0.9	5.7	-0.7	i	9.7	/	/
COc1ccc(-c2cc(C(=O)N3CC(C)CC(C)C3)c3ccccc3n2)cc1OC (centres undefined)	3.2	-4.2	-1.8	+	8.5	/	/
COc1ccc(-n2c(SCC(=O)Nc3ccc4c(c3)OCO4)nc3ccccc3c2=O)cc1	-3.4	1.7	3.0	i	-3.4	/	/
COc1ccc(COC(=O)c2cc([N+](=O)[O-])ccc2N2CCOCC2)cc1F	-0.5	0.1	-2.7	i	48.4	15.3	28.3
CCN(C(=O)COC(=O)/C=C/c1c(C)nn(-c2ccccc2)c1C)c1c(N)n(Cc2ccccc2)c(=O)[nH]c1=O	-1.1	-5.1	/	i	-16.1	/	/
CC(OC(=O)/C(C#N)=C/c1ccc(N(C)C)cc1)C(=O)N(C)c1ccccc1 (centres undefined)	-0.2	12.4	1.0	i	9.0	/	/
CCCCS(=O)(=O)N1CCCc2nc(-c3ccc(Br)cc3)ccc21	6.8	-4.2	/	/	/	/	/
CC1(C)Cc2c(c(-c3ccccc3)nc3[nH][nH]c(=O)c23)CO1	-4.5	-5.9	-0.9	i	-2.8	/	/
O=C(Nc1ccc(OCC(F)(F)C(F)F)c(C(F)(F)F)c1)c1ccccc1O	-0.8	0.9	3.1	/	99.3*	98.3*	75.5*

Screens deposited in PubChem BioAssay by several laboratories.
